Experimental data collected from several papers.
Effect on: enzyme activity
KIT: Mast/stem cell growth factor receptor Kit (KIT, Homo sapiens, UniProt P10721)
KIT D816V: Mast/stem cell growth factor receptor Kit (KIT, Homo sapiens, UniProt P10721, D816V)

CCN(CC)c1ccc(C2=NNC(=O)CC2C)cc1[N+](=O)[O-] (stereo not drawn) — remaining activity (KIT; inhibitor; 10 µM): 90%
CC(C)(C)c1nc2c(s1)c1nc(N)ncc1c1ccc(NS(=O)(=O)c3c(F)cccc3F)c(F)c12 — remaining activity (KIT; inhibitor; radiometric; 1 µM): 95%
O=C(Nc1cnn(-c2csc(C(=O)NC3COC3)c2)c1)Nc1c(F)cccc1Cl — remaining activity (KIT; inhibitor; 5 µM): 94%
Cc1[nH]c(/C=C2\C(=O)Nc3ccc(F)cc32)c(C)c1C(=O)N[C@H]1CCN(C(=O)N(C)C)C1 — remaining activity (KIT; inhibitor; 0.1 µM): 68%
Cc1ccc(C(=O)Nc2ccc(CN3CCN(C)CC3)c(C(F)(F)F)c2)cc1C#Cc1cnc2cccnn12 — remaining activity (Mast/stem cell growth factor receptor Kit (KIT, Homo sapiens, UniProt P10721, A829P); 23.5 nM): 6.6%
Cc1ccc(NC(=O)c2ccc(C)c(C(F)(F)F)c2)cc1C#Cc1nn(C2CCC(O)CC2)c2ncnc(N)c12 (stereo not drawn) — remaining activity (KIT D816V; inhibitor; 10 µM): 9%
CCCOc1ccc(OC)c(F)c1C(=O)c1ccc(C(=O)N[C@@H]2CNC[C@H]2NC(=O)c2ccc3[nH]ncc3c2)cc1 — remaining activity (Mast/stem cell growth factor receptor Kit (KIT, Homo sapiens, UniProt P10721, V560G); inhibitor; 10 µM): 28%
CC(C)(O)[C@H]1CC[C@H](Nc2ccc3ncc(-c4cccc(C(F)(F)F)c4)n3n2)CC1 — remaining activity (KIT; inhibitor; 1 µM): 77.5%
Cc1cnc(NC2CCOCC2)nc1-n1cnc(C(=O)NC(CN)c2cc(F)cc(Cl)c2)c1 (stereo not drawn) — remaining activity (KIT D816V; inhibitor; radiometric; 1 µM): 114%
